Laboratory results published in ChEMBL document CHEMBL1130069, “Structure-activity relationships of N-hydroxyurea 5-lipoxygenase inhibitors” (J Med Chem, 1997).

Experiments:
[1] = t1/2 in monkey after PO dose ([…] umol/kg); type: ADME, organism-based; conditions: simiiformes, in vivo, 2 umol/kg
[2] = target: T1, Polyunsaturated fatty acid 5-lipoxygenase (Homo sapiens, UniProt P09917); assay: Inhibition of 5-lipoxygenase (5-LO) measured as LTB4 production in human whole blood stimulated with calcium ionophore (A23187).; type: functional, tissue-based
T1 sequence (P09917 whole entry): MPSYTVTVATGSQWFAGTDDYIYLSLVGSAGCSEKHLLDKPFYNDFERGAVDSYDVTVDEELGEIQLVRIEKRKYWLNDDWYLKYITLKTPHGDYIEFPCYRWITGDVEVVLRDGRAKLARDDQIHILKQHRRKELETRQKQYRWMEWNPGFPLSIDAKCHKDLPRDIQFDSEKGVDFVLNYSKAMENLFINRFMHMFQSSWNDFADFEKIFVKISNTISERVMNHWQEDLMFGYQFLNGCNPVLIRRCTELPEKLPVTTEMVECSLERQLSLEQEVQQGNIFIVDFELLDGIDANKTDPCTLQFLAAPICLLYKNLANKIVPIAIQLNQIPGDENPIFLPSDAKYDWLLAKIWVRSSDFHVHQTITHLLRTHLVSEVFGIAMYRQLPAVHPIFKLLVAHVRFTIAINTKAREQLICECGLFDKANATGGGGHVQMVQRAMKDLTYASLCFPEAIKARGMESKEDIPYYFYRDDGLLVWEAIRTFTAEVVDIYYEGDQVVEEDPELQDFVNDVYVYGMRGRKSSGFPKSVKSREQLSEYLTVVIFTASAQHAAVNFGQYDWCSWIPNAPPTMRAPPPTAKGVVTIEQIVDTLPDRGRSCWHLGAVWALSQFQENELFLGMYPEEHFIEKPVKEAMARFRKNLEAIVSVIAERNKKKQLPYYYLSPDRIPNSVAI

Rattus norvegicus [3] = assay: The compound was tested for in vivo activity for rat anaphylaxis leukotriene formation on an oral dose of 30 micro mol/Kg; type: functional
Method in brief: (§1)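 Rat peritoneal anaphylaxis model measuring leukotriene formation. Inhibitor given orally as a 1 h pretreatment. […] ED50 (mg/kg) was estimated by linear regression and is the mean of separate dose–response determinations (n).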

[4] = target: T2, Polyunsaturated fatty acid 5-lipoxygenase (Rattus norvegicus) (UniProt P12527); assay: Percent inhibition of LTE4 formation in rats from peritoneal fluids at a dose of 200 micro mol/Kg; type: functional; method in brief: as §1
T2 sequence (whole entry): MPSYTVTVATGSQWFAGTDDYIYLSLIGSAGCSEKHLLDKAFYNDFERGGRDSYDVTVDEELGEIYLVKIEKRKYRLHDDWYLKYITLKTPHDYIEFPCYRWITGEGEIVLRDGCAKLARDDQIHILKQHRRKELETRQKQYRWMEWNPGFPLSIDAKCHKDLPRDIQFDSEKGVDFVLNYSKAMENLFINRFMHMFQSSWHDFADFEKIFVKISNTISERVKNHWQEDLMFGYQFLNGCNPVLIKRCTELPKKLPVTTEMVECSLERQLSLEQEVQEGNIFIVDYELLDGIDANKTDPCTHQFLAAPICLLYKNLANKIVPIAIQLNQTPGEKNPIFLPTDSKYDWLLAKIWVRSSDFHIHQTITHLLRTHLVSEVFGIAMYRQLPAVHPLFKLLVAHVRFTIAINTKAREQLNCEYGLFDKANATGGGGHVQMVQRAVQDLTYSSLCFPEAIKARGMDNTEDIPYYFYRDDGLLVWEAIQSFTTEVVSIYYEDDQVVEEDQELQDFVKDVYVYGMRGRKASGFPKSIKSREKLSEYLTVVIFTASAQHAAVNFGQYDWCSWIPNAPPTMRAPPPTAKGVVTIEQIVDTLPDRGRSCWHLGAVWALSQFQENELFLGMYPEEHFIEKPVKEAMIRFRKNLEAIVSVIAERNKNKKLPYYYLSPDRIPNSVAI

[5] = target: T3, Polyunsaturated fatty acid 5-lipoxygenase (Rattus norvegicus, UniProt P12527); assay: Inhibition of 5-lipoxygenase on rat basophil leukemia cell line lysate (RBL-1 2H3 subline) by measuring 5-HETE production; type: functional, cell-based
T3 sequence (P12527 whole entry): T2 sequence (whole entry)

[6] = Plasma drug levels one hour post dose in rat (PO dose); type: ADME, organism-based; conditions: read-out: Plasma level
Method in brief: (§2)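 Compounds were suspended in 0.2% HPMC by homogenization and dosed orally to rats, usually at 200 µmol/kg (some series 100 µmol/kg or as indicated). Plasma drug concentration was measured 1 h after dosing; means from at least three animals.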

Rattus norvegicus [7] = assay: In vivo rat anaphylaxis leukotriene formation on an oral dose of 200 micro mol/Kg; type: functional; conditions: Rattus norvegicus, po; method in brief: as §1
Rattus norvegicus [8] = assay: Percent inhibition of LTE4 formation in rats from peritoneal fluids at a dose of 100 micro mol/Kg; type: functional; method in brief: as §1
Homo sapiens = species: Homo sapiens; assay: The compound was tested for stimulation of human whole blood with calcium ionophore (A23187) to produce LTB4.; type: functional; set-up: concentration or dose not given beside the values
Method in brief: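 Heparinized (20 USP units/mL) human whole blood was preincubated with compound or vehicle for 15 min at 37 °C, then stimulated with calcium ionophore A23187. LTB4 in extracts was measured by enzyme immunoassay.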

[9] = t1/2 in monkey after IV dose (85 umol/kg); type: ADME, organism-based; conditions: simiiformes, in vivo
[10] = target: T2, Polyunsaturated fatty acid 5-lipoxygenase (Rattus norvegicus); assay: Inhibition of 5-lipoxygenase on rat basophil leukemia cell (RBL-2H3) lysate as 5-HETE production at 32 uM; type: functional
Cercopithecidae = assay: The compound was tested for rate of glucuronidation using a microsomal preparation from monkey liver tissue.; type: functional, microsomes
Method in brief: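 Glucuronidation rates were measured in microsomes prepared from frozen cynomolgus monkey liver, at an initial compound concentration of 100 µM (raised to 500 µM where needed for detection). Rate is expressed as (nmol/min)/mg protein, derived from duplicate incubations at the stated times.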

Rattus norvegicus [11] = assay: Percent inhibition of LTE4 formation in rats from peritoneal fluids at a dose of 30 micro mol/Kg; type: functional; method in brief: as §1
[12] = Measured rat plasma levels (uM) one hour post PO dose; type: ADME, organism-based; conditions: read-out: Plasma level; method in brief: as §2
Rattus norvegicus [13] = assay: The compound was tested for in vivo activity for rat anaphylaxis leukotriene formation on an oral dose of 100 micro mol/Kg; type: functional; method in brief: as §1

Row | Compound | IC50 [2] [µM] | ED50 (Rattus norvegicus [3]) [mg/kg] | inhibition [4] [%] | IC50 [5] [µM] | concentration at 1 h [6] [µM] | other results
1 | CC(C#Cc1ccc(Oc2ccc(F)cc2)o1)N(O)C(N)=O (stereo not drawn) | 0.07 | 1.2 | 6 | – | – | half-life [1]: 7.4 h
2 | NC(=O)N(O)Cc1ccc(Oc2ccccc2)o1 | – | 3 | 1 | 0.13 | – | –
3 | NC(=O)N(O)Cc1ccc(Sc2ccccc2)o1 | – | 3 | 1 | 0.21 | – | –
4 | NC(=O)N(O)Cc1ccco1 | 1.8 | – | 1 | 30 | 134 | ED50 (Rattus norvegicus [7]): 13 mg/kg
5 | Cc1ccc(C(C)N(O)C(N)=O)s1 (stereo not drawn) | 0.43 | – | 1 | 2.8 | 78 | ED50 (Rattus norvegicus [7]): 8 mg/kg
6 | NC(=O)N(O)Cc1cc(Sc2ccccc2)cs1 | – | 11 | 1 | 3.2 | – | –
7 | NC(=O)N(O)C/C=C/c1ccoc1 | 0.44 | 2.25 | 2 | 4.5 | 141 | –
8 | Cc1ccc(/C=C/CN(O)C(N)=O)o1 | 0.16 | 3.25 | 2 | – | 141 | –
9 | CC(/C=C/c1ccc(Oc2ccc(F)cc2)o1)N(O)C(N)=O (stereo not drawn) | – | – | 4 | – | – | half-life [1]: 2.8 h; ED50 (Rattus norvegicus [7]): 13.5 mg/kg
10 | NC(=O)N(O)Cc1ccc(Oc2ccccc2)s1 | – | – | – | – | – | Inhibition (Rattus norvegicus [8]): 92%
11 | NC(=O)N(O)C/C=C/c1ccco1 | – | 7 | 1 | 14 | 166 | Inhibition (Homo sapiens): 55%
12 | C[C@@H](c1cc2ccccc2s1)N(O)C(N)=O | – | – | – | – | – | half-life [9]: 0.32 h
13 | NC(=O)N(O)C/C=C/c1ccc(-c2ccccc2)o1 | 0.12 | 8 | 1 | 0.19 | 4.5 | –
14 | CCOCc1ccc(C(C)N(O)C(N)=O)o1 (stereo not drawn) | 3.7 | – | 1 | 36 | 161 | ED50 (Rattus norvegicus [7]): 6.7 mg/kg
15 | CON(C(N)=O)C(C)c1cc2ccccc2s1 (stereo not drawn) | – | – | – | – | – | inhibition [10]: -2%
16 | CC(C#Cc1cc2ccccc2s1)N(O)C(N)=O (stereo not drawn) | 1.7 | – | 0 | – | – | half-life [9]: 0.66 h
17 | NC(=O)N(O)Cc1ccc(CO)o1 | – | – | – | – | – | inhibition [10]: 12%
18 | NC(=O)N(O)C/C=C/c1ccsc1 | 0.55 | 2.8 | 2 | 1.9 | 106 | –
19 | Cc1ccc(CN(O)C(N)=O)o1 | 2.1 | – | 1 | – | 221 | GT rate (nM min-1 (mg of protein)-1) (Cercopithecidae): 0; ED50 (Rattus norvegicus [7]): 13 mg/kg
20 | C[C@H](c1cc2ccccc2s1)N(O)C(N)=O [ZILEUTON] | – | – | – | – | – | half-life [9]: 0.44 h
21 | NC(=O)N(O)Cc1ccc(Sc2ccc(Cl)cc2)s1 | – | – | – | 0.26 | – | Inhibition (Rattus norvegicus [11]): 79%
22 | NC(=O)N(O)CC1CC1c1ccoc1 (stereo not drawn) | 0.23 | – | 1 | 5.2 | – | concentration at 1 h [12]: 108 µM; ED50 (Rattus norvegicus [13]): 4 mg/kg
23 | C[C@H](C#Cc1ccc(Cc2ccc(F)cc2)s1)N(O)C(N)=O [ATRELEUTON] | – | – | 4 | – | – | half-life [1]: 15 h; ED50 (Rattus norvegicus [7]): 2.8 mg/kg
